From ChEMBL document CHEMBL3046935, “Bioassay-directed isolation and identification of phytotoxic and fungitoxic acetylenes from Conyza canadensis” (J Agric Food Chem, 2012)
pIC50: −log10 of the molar value. Calls of active or inactive are those of the source. The calls are words filed in the database; no cut-off is given here.

Key:
[1] = system: Colletotrichum acutatum; assay: Antifungal activity against Colletotrichum acutatum assessed as growth inhibition at 0.3 to 30 uM by Ninety-Six Well microbioassay; format: functional, organism-based
Summary of the method: (§1)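 Fungi (the Colletotrichum isolates came from strawberry anthracnose lesions) were grown on PDA at 24 ± 2 °C under a 12 h photoperiod. They were tested in 96-well microtiter dose-response format at final concentrations of 0.3, 3.0 and 30.0 μM, in duplicate. Growth was read as absorbance at 620 nm at 0, 24, 48 and 72 h, with solvent controls.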

[2] = system: Colletotrichum gloeosporioides; assay: Antifungal activity against Colletotrichum gloeosporioides assessed as growth inhibition at 10 ug/spot by […]; format: functional
[3] = system: Lemna aequinoctialis; assay: Inhibition of growth of Lemna paucicostata
[4] = system: Colletotrichum acutatum; assay: Antifungal activity against Colletotrichum acutatum assessed as growth inhibition at 10 ug/spot by […]; format: functional
[5] = system: Colletotrichum gloeosporioides; assay: Antifungal activity against Colletotrichum gloeosporioides assessed as growth inhibition at 0.3 to 30 uM by Ninety-Six Well microbioassay; format: functional, organism-based; summary of the method: as §1
[6] = system: Colletotrichum fragariae; assay: Antifungal activity against Colletotrichum fragariae assessed as growth inhibition at 0.3 to 30 uM by Ninety-Six Well microbioassay; format: functional, organism-based; summary of the method: as §1
[7] = system: Colletotrichum fragariae; assay: Antifungal activity against Colletotrichum fragariae assessed as growth inhibition at 10 ug/spot by […]; format: functional
[8] = system: Agrostis stolonifera; assay: Phytotoxicity against Agrostis stolonifera seeds assessed as inhibition of germination of seeds at 1 mg/mL after 7 days; format: organism-based; details: in vivo, 168 h
Summary of the method: (§2)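 Seeds (5 mg lettuce or 10 mg bentgrass) were placed on filter paper in 24-well plates with 250 μL of test solution per well (acetone 3% final). Solvent-only wells served as controls. Plates were sealed and kept at 26 °C under continuous light for 7 days. Germination was rated visually on a 0−5 scale against untreated controls (0 = no effect, 5 = no growth/germination), with experiments in duplicate.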

[9] = system: Lactuca sativa; assay: Phytotoxicity against […] dicot Lactuca sativa (lettuce) seeds assessed as inhibition of germination of seeds at 1 mg/mL after 7 days; format: organism-based; details: in vivo, 168 h; summary of the method: as §2

Compound	Activity [1]	diameter of the inhibition zone (DIZ) [2] [mm]	pIC50 [3]	diameter of the inhibition zone (DIZ) [4] [mm]	Activity [5]	Activity [6]	diameter of the inhibition zone (DIZ) [7] [mm]	Activity [8]	Activity [9]
CCCC#C/C=C1/C=CC(=O)O1 [(4Z)-LACHNOPHYLLUM LACTONE]	Active	0.58	3.98	0.75	Active	Active	0.3	Toxic	Toxic
C/C=C\C#CC#C/C=C\C(=O)OC [(2Z,8Z)-MATRICARIA ACID METHYL ESTER]	–	–	–	–	–	–	–	Toxic	Toxic
C/C=C\C#C/C=C1/C=CC(=O)O1 [(4Z,8Z)-MATRICARIA LACTONE]	Active	0.98	3.66	0.7	Active	Active	2.65	Toxic	Toxic
